Data reported in ChEMBL document CHEMBL4371062, “Synthesis, biological evaluation and molecular docking study of 1,2,3-1H-triazoles having 4H-pyrano[2,3-d]pyrimidine as potential Mycobacterium tuberculosis protein tyrosine phosphatase B inhibitors” (Bioorg Med Chem Lett, 2019).
Converted amounts (≈) assume the structure as drawn. The source made the active and inactive calls. The rule behind the calls is not given here.

Key:
[1] = molecular target: T1, Phosphotyrosine protein phosphatase (Mycobacterium tuberculosis, UniProt A0A045ISB3); experiment: Inhibition of Mycobacterium tuberculosis PTPB using pNPP as substrate preincubated for 15 mins followed by substrate addition and measured after 2 to 6 mins
T1 sequence (A0A045ISB3 whole entry): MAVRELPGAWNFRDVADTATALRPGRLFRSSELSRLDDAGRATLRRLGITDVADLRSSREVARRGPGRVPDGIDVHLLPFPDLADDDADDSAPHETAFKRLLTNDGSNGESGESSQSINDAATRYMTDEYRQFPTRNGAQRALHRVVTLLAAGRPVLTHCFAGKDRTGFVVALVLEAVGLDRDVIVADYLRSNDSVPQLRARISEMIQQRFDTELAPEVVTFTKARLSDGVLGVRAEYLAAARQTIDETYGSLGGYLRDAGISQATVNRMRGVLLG
Method in brief: (§1)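 Recombinant M. tuberculosis PtpB, cloned, expressed and purified as previously described, assayed with p-nitrophenyl phosphate as substrate. IC50 is the mean of three independent experiments.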

[2] = Antioxidant activity assessed as ABTS radical scavenging activity by measuring trolox equivalent antioxidant capacity after 6 mins by UV/Vis spectrophotometric analysis; assay type: functional
[3] = molecular target: T2, Phosphotyrosine protein phosphatase (Mycobacterium tuberculosis) (UniProt A0A045ISB3); experiment: Inhibition of Mycobacterium tuberculosis PTPB up to 100 uM using pNPP as substrate preincubated for 15 mins followed by substrate addition and measured after 2 to 6 mins; method in brief: as §1
T2 sequence (whole entry): T1 sequence (A0A045ISB3 whole entry)

[4] = molecular target: T1, Phosphotyrosine protein phosphatase; experiment: Competitive inhibition of Mycobacterium tuberculosis PTPB using varying levels of pNPP as substrate preincubated for 15 mins followed by substrate addition and measured after 2 to 6 mins by Lineweaver-burk plot analysis
Method in brief: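 Substrate pNPP was varied at fixed inhibitor levels of 0, 1, 1.5, 2, 3 and 4 µM, with p-nitrophenol release treated by Michaelis-Menten kinetics. Mechanism was judged from Lineweaver-Burk double-reciprocal plots (1/Vmax y-intercept, KMapp/Vmax slope, −1/KMapp x-intercept). Ki was derived from these plots.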

[5] = molecular target: T2, Phosphotyrosine protein phosphatase (Mycobacterium tuberculosis); experiment: Ratio of IC50 for inhibition of Mycobacterium tuberculosis PTPB to Ki for competitive inhibition of Mycobacterium tuberculosis PTPB
[6] = system: Mycobacterium tuberculosis; experiment: Antitubercular activity against Mycobacterium tuberculosis H37Rv assessed as reduction in relative light units at 5 ug/ml after 72 hrs by luciferase reporter phage assay relative to control; assay type: functional
[7] = system: Mycobacterium tuberculosis; experiment: Antitubercular activity against Mycobacterium tuberculosis H37Rv assessed as reduction in relative light units at 25 ug/ml after 72 hrs by luciferase reporter phage assay relative to control; assay type: functional
Plasmodium falciparum = experiment: Antimalarial activity against synchronized ring stage of Plasmodium falciparum measured after 48 hrs; assay type: functional, organism-based
[8] = system: Mycobacterium tuberculosis; experiment: Antitubercular activity against Mycobacterium tuberculosis H37Rv at 100 ug/ml after 28 days by Lowensteine-Jensen method relative to control; assay type: functional; details: 672 h

Compound: CCOC(=O)C1=C(C)Oc2nc(C)n(Cc3cn([C@@H]4O[C@H](COC(C)=O)[C@@H](OC(C)=O)[C@H](OC(C)=O)[C@H]4OC(C)=O)nn3)c(=O)c2C1c1ccccc1O (stereo not given in full)
- IC50 [1]: 29 µM

Compound: CCOC(=O)C1=C(C)Oc2nc(C)n(Cc3cn([C@@H]4O[C@H](COC(C)=O)[C@@H](OC(C)=O)[C@H](OC(C)=O)[C@H]4OC(C)=O)nn3)c(=O)c2C1c1ccc(O)cc1 (stereo not given in full)
- IC50 [1]: 35.3 µM

Compound: CCOC(=O)C1=C(C)Oc2nc(C)n(Cc3cn([C@@H]4O[C@H](COC(C)=O)[C@@H](OC(C)=O)[C@H](OC(C)=O)[C@H]4OC(C)=O)nn3)c(=O)c2C1c1ccc(Cl)cc1 (stereo not given in full)
- IC50 [1]: 35.3 µM

Compound: CCOC(=O)C1=C(C)Oc2nc(C)n(Cc3cn([C@@H]4O[C@H](COC(C)=O)[C@@H](OC(C)=O)[C@H](OC(C)=O)[C@H]4OC(C)=O)nn3)c(=O)c2C1c1ccc(Cl)cc1Cl (stereo not given in full)
- IC50 [1]: 44 µM

Compound: CCOC(=O)C1=C(N)Oc2[nH]c(=O)[nH]c(=O)c2C1[C@H](O)[C@@H](O)[C@H](O[C@H]1O[C@H](CO)[C@@H](O)[C@H](O)[C@H]1O)[C@H](O)CO (stereo not given in full)
- Activity [2]: 5.24 µM

Compound: CCOC(=O)C1=C(C)Oc2nc(C)n(Cc3cn([C@@H]4O[C@H](COC(C)=O)[C@@H](OC(C)=O)[C@H](OC(C)=O)[C@H]4OC(C)=O)nn3)c(=O)c2C1c1ccc(C)cc1 (stereo not given in full)
- inhibition [3]: inactive
- Ki [4]: 2.16 µM
- Ratio [5]: 1.63

Compound: CCOC(=O)C1=C(C)Oc2nc(C)n(Cc3cn([C@@H]4O[C@H](COC(C)=O)[C@@H](OC(C)=O)[C@H](OC(C)=O)[C@H]4OC(C)=O)nn3)c(=O)c2C1c1ccccc1OC (stereo not given in full)
- IC50 [1]: 35 µM

Compound: CCOC(=O)C1=C(C)Oc2nc(C)n(Cc3cn([C@@H]4O[C@H](COC(C)=O)[C@@H](OC(C)=O)[C@H](OC(C)=O)[C@H]4OC(C)=O)nn3)c(=O)c2C1c1ccc(Br)cc1 (stereo not given in full)
- inhibition [3]: inactive
- Ki [4]: 1.8 µM
- Ratio [5]: 1.23

Compound: CCOC(=O)C1=C(C)Oc2nc(C)n(Cc3cn([C@@H]4O[C@H](COC(C)=O)[C@@H](OC(C)=O)[C@H](OC(C)=O)[C@H]4OC(C)=O)nn3)c(=O)c2C1c1cccc([N+](=O)[O-])c1 (stereo not given in full)
- IC50 [1]: 45 µM

Compound: CCOC(=O)C1=C(C)Oc2nc(C)n(Cc3cn([C@@H]4O[C@H](COC(C)=O)[C@@H](OC(C)=O)[C@H](OC(C)=O)[C@H]4OC(C)=O)nn3)c(=O)c2C1c1cc(OC)c(O)c(OC)c1 (stereo not given in full)
- IC50 [1]: 2.22 µM

Compound: CCOC(=O)C1=C(C)Oc2nc(C)n(Cc3cn([C@@H]4O[C@H](COC(C)=O)[C@@H](OC(C)=O)[C@H](OC(C)=O)[C@H]4OC(C)=O)nn3)c(=O)c2C1c1cccc(O)c1 (stereo not given in full)
- IC50 [1]: 35.9 µM

Compound: CCOC(=O)C1=C(C)Oc2nc(C)n(Cc3cn([C@@H]4O[C@H](COC(C)=O)[C@@H](OC(C)=O)[C@H](OC(C)=O)[C@H]4OC(C)=O)nn3)c(=O)c2C1c1cccc(Cl)c1 (stereo not given in full)
- IC50 [1]: 9.52 µM

Compound: CCOC(=O)C1=C(C)Oc2nc(C)n(Cc3cn([C@@H]4O[C@H](COC(C)=O)[C@@H](OC(C)=O)[C@H](OC(C)=O)[C@H]4OC(C)=O)nn3)c(=O)c2C1c1ccc(O)c(OC)c1 (stereo not given in full)
- IC50 [1]: 7.51 µM

Compound: CCOC(=O)C1=C(C)Oc2nc(C)n(Cc3cn([C@@H]4O[C@H](COC(C)=O)[C@@H](OC(C)=O)[C@H](OC(C)=O)[C@H]4OC(C)=O)nn3)c(=O)c2C1c1cc(OC)c(O)c([N+](=O)[O-])c1 (stereo not given in full)
- IC50 [1]: 1.56 µM

Compound: CCOC(=O)C1=C(C)Oc2nc(C)n(Cc3cn([C@@H]4O[C@H](COC(C)=O)[C@@H](OC(C)=O)[C@H](OC(C)=O)[C@H]4OC(C)=O)nn3)c(=O)c2C1c1ccc(O)c(OCC)c1 (stereo not given in full)
- IC50 [1]: 7.94 µM

Compound: CCOC(=O)C1=C(C)Oc2nc(C)n(Cc3cn([C@@H]4O[C@H](COC(C)=O)[C@@H](OC(C)=O)[C@H](OC(C)=O)[C@H]4OC(C)=O)nn3)c(=O)c2C1c1ccccc1[N+](=O)[O-] (stereo not given in full)
- IC50 [1]: 35.1 µM

Compound: CCOC(=O)C1=C(C)Oc2nc(C)n(Cc3cn([C@@H]4O[C@H](COC(C)=O)[C@@H](OC(C)=O)[C@H](OC(C)=O)[C@H]4OC(C)=O)nn3)c(=O)c2C1c1ccc(OCC)c(O)c1 (stereo not given in full)
- IC50 [1]: 3.53 µM

Compound: CCOC(=O)C1=C(C)Oc2nc(C)n(Cc3cn([C@@H]4O[C@H](COC(C)=O)[C@@H](OC(C)=O)[C@H](OC(C)=O)[C@H]4OC(C)=O)nn3)c(=O)c2C1c1ccc(N(C)C)cc1 (stereo not given in full)
- IC50 [1]: 32 µM

Compound: CCOC(=O)C1=C(C)Oc2nc(C)n(Cc3cn([C@@H]4O[C@H](COC(C)=O)[C@@H](OC(C)=O)[C@H](OC(C)=O)[C@H]4OC(C)=O)nn3)c(=O)c2C1c1cccc(OC)c1 (stereo not given in full)
- IC50 [1]: 28.2 µM

Compound: CCOC(=O)C1=C(C)Oc2nc(C)n(Cc3cn([C@@H]4O[C@H](COC(C)=O)[C@@H](OC(C)=O)[C@H](OC(C)=O)[C@H]4OC(C)=O)nn3)c(=O)c2C1c1ccc([N+](=O)[O-])cc1 (stereo not given in full)
- IC50 [1]: 33 µM

Compound: CC(=O)OC[C@H]1O[C@@H](OCc2cn(Cc3ccc4ccccc4n3)nn2)[C@H](OC(C)=O)[C@@H](OC(C)=O)[C@H]1OC(C)=O
- inhibition at 5 µg/mL [6]: 76%
- inhibition at 25 µg/mL [7]: 78%

Compound: CCOC(=O)C1=C(C)Oc2nc(C)n(Cc3cn([C@@H]4O[C@H](COC(C)=O)[C@@H](OC(C)=O)[C@H](OC(C)=O)[C@H]4OC(C)=O)nn3)c(=O)c2C1c1ccccc1Cl (stereo not given in full)
- IC50 [1]: 33.2 µM

Compound: CCOC(=O)C1=C(N)Oc2[nH]c(=O)[nH]c(=O)c2C1c1c(C)nn(-c2ccccc2)c1-n1ccnc1 (stereo not given)
- IC50 (Plasmodium falciparum): 0.062 µg/mL (≈ 0.13 µM)
- inhibition at 100 µg/mL [8]: 92%

Compound: CCOC(=O)C1=C(C)Oc2nc(C)n(Cc3cn([C@@H]4O[C@H](COC(C)=O)[C@@H](OC(C)=O)[C@H](OC(C)=O)[C@H]4OC(C)=O)nn3)c(=O)c2C1c1cc(OC)cc(OC)c1 (stereo not given in full)
- IC50 [1]: 32.5 µM

Compound: CCOC(=O)C1=C(C)Oc2nc(C)n(Cc3cn([C@@H]4O[C@H](COC(C)=O)[C@@H](OC(C)=O)[C@H](OC(C)=O)[C@H]4OC(C)=O)nn3)c(=O)c2C1c1ccccc1 (stereo not given in full)
- IC50 [1]: 47 µM

Compound: CCOC(=O)C1=C(C)Oc2nc(C)n(Cc3cn([C@@H]4O[C@H](COC(C)=O)[C@@H](OC(C)=O)[C@H](OC(C)=O)[C@H]4OC(C)=O)nn3)c(=O)c2C1c1ccc(C(C)C)cc1 (stereo not given in full)
- inhibition [3]: inactive
- Ki [4]: 1.1 µM
- Ratio [5]: 1.42

Compound: CCOC(=O)C1=C(C)Oc2nc(C)n(Cc3cn([C@@H]4O[C@H](COC(C)=O)[C@@H](OC(C)=O)[C@H](OC(C)=O)[C@H]4OC(C)=O)nn3)c(=O)c2C1c1ccc(OC)cc1 (stereo not given in full)
- IC50 [1]: 29 µM
